Our source for the inhibition values is ChEMBL document CHEMBL4020787, “Lodopyridones B and C from a marine sediment-derived bacterium Saccharomonospora sp” (Bioorg Med Chem Lett, 2017).

Experiment [1] has as its target Beta-secretase 1 (Homo sapiens) (UniProt P56817). Nature of the experiment: Inhibition of BACE1 (unknown origin) at 100 uM using Rh-EVNLDAEFK-Quencher as substrate after 60 mins by fluorescence spectroscopy relative to control. In short, it runs like this:
(§1)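 Enzyme tested across a concentration series, with isoliquiritigenin as the reference drug. Activity is reported as percent inhibition.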

Experiment [2] has the same target. Nature of the experiment: Inhibition of BACE1 (unknown origin) at 1 to 100 uM using Rh-EVNLDAEFK-Quencher as substrate after 60 mins by fluorescence spectroscopy. In short, it runs like this: as §1
The target is the same in experiment [3]. Description: Inhibition of BACE1 (unknown origin) at <100 nM using Rh-EVNLDAEFK-Quencher as substrate after 60 mins by fluorescence spectroscopy. Put shortly:
as §1

Experiment [4] has the same target. Nature of the experiment: Inhibition of BACE1 in human SH-SY5Y cells assessed as decrease in amyloid beta (1 to 42) production at 1000 uM after 24 hrs by ELISA relative to control. The experiment is classed as cell-based. In short, it runs like this: (§2)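 SH-SY5Y cells were exposed to the compound, and released Aβ40 and Aβ42 were quantified separately as percent of untreated control. Isoliquiritigenin was run in parallel as the reference drug.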
In general terms: ELISA stands for enzyme-linked immunosorbent assay.

Experiment [5] has the same target. Nature of the experiment: Inhibition of BACE1 in human SH-SY5Y cells assessed as decrease in amyloid beta (1 to 42) production after 24 hrs by ELISA relative to control. The experiment is classed as cell-based. In short, it runs like this: as §2
The target is the same in experiment [6]. Description: Inhibition of BACE1 in human SH-SY5Y cells assessed as decrease in amyloid beta (1 to 40) production after 24 hrs by ELISA relative to control. The experiment is classed as cell-based. In short, it runs like this: as §2
Experiment [7] has the same target. Description: Inhibition of BACE1 in human SH-SY5Y cells assessed as decrease in amyloid beta (1 to 40) production at 1000 uM after 24 hrs by ELISA relative to control. The experiment is classed as cell-based. In short, it runs like this: as §2

Molecules are shown by their SMILES. Active and inactive are the calls of the source. The rule behind the calls is not given here.

Sequence of Beta-secretase 1 (Homo sapiens) (P56817 whole entry): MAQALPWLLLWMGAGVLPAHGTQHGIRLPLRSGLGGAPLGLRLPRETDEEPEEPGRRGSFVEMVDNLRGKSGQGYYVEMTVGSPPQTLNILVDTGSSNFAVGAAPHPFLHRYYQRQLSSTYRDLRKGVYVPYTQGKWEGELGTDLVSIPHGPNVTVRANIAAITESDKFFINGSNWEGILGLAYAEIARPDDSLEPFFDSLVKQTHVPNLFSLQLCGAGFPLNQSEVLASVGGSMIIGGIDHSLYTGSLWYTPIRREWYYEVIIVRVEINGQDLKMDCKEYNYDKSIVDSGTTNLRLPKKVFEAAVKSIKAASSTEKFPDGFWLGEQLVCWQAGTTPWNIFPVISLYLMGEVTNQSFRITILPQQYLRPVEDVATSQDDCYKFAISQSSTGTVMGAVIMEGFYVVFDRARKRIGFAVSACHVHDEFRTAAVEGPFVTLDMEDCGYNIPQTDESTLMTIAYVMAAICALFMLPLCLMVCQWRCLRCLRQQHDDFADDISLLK

As to `COc1c(-c2csc(-c3ccc4cc(Cl)ccc4n3)n2)n(C)c(C(=O)NCCO)c([S+](C)[O-])c1=O` (stereo not drawn), the inhibition in experiment [1] is 51%; in experiment [2], “Dose-dependent effect”. Also, the inhibition result in experiment [3] is “inactive”.

For `COc1c(-c2csc(-c3ccc4cc(Cl)ccc4n3)n2)n(C)c(C(=O)NCCO)c(SC)c1=O`, the inhibition is 42% in experiment [1] and “Dose-dependent effect” in experiment [2]. In addition, in experiment [3], the inhibition result was “inactive”.

Regarding `COc1c(-c2csc(-c3ccc4cc(Cl)ccc4n3)n2)n(C)c(C(=O)NCCOC(C)=O)c(SC)c1=O`, the inhibition was 60% in experiment [1]; “Dose-dependent effect” in experiment [2]; 49% in experiment [4]; “Dose-dependent effect” in experiment [5]; “Dose-dependent effect” in experiment [6]; 41% in experiment [7]. Also, the inhibition entry in experiment [3] was “inactive”.

What is called inhibition is the drop in the measured response relative to a control, in per cent.
